# According to ChEMBL document CHEMBL1133252 (Bioorg Med Chem Lett, 2000):
# Legend:
# [1] = test system: A2780; assay: Inhibitory activity against ovarian tumor cell line A2780 after 72 hr continuous exposure to compound; assay type: functional, cell-based; conditions: Homo sapiens, A2780, 72 h
# Summary of the method: (§1)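 Log-phase cells were plated in triplicate at 2500–3500 cells/well, and the compound was added 24 h later for 72 h continuous exposure. […] Media: A2780/143B DMEM+5% FBS; HT29 DMEM+10% FBS; HCT116 RPMI+10% FBS; ADDP (cisplatin-resistant A2780) RPMI+5% FBS.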
# [2] = biological target: Serine/threonine-protein phosphatase 2A catalytic subunit (Gallus gallus); assay: Inhibitory activity against partially purified (chicken skeletal muscle) Protein phosphatase 2A
# [3] = test system: 143B; assay: Inhibitory activity against tumor osteosarcoma cell line 143B after 72 hr continuous exposure to compound; assay type: functional, cell-based; conditions: Homo sapiens; summary of the method: as §1
# [4] = test system: ADDP cell line; assay: Inhibitory activity against ovarian tumor cell line ADDP after 72 hr continuous exposure to compound; assay type: functional, cell-based; conditions: Homo sapiens; summary of the method: as §1
# [5] = test system: HT-29; assay: Inhibitory activity against colon tumor cell line HT-29 after 72 hr continuous exposure to compound; assay type: functional, cell-based; conditions: Homo sapiens, HT-29, 72 h; summary of the method: as §1
# [6] = test system: HCT-116; assay: Inhibitory activity against colon tumor cell line HCT116 after 72 hr continuous exposure to compound; assay type: functional, cell-based; conditions: Homo sapiens, HCT-116, 72 h; summary of the method: as §1
# [7] = biological target: Serine/threonine-protein phosphatase 2A catalytic subunit alpha isoform (Homo sapiens) (UniProt P67775); assay: The compound was tested for the selectivity against protein phosphatases 2A
# [8] = biological target: T1, DNA topoisomerase 2 (Drosophila melanogaster, UniProt P15348); assay: Inhibition of topoisomerase IIin vitro through a novel, non-DNA-strandcleaving mechanism
# T1 sequence (P15348 whole entry): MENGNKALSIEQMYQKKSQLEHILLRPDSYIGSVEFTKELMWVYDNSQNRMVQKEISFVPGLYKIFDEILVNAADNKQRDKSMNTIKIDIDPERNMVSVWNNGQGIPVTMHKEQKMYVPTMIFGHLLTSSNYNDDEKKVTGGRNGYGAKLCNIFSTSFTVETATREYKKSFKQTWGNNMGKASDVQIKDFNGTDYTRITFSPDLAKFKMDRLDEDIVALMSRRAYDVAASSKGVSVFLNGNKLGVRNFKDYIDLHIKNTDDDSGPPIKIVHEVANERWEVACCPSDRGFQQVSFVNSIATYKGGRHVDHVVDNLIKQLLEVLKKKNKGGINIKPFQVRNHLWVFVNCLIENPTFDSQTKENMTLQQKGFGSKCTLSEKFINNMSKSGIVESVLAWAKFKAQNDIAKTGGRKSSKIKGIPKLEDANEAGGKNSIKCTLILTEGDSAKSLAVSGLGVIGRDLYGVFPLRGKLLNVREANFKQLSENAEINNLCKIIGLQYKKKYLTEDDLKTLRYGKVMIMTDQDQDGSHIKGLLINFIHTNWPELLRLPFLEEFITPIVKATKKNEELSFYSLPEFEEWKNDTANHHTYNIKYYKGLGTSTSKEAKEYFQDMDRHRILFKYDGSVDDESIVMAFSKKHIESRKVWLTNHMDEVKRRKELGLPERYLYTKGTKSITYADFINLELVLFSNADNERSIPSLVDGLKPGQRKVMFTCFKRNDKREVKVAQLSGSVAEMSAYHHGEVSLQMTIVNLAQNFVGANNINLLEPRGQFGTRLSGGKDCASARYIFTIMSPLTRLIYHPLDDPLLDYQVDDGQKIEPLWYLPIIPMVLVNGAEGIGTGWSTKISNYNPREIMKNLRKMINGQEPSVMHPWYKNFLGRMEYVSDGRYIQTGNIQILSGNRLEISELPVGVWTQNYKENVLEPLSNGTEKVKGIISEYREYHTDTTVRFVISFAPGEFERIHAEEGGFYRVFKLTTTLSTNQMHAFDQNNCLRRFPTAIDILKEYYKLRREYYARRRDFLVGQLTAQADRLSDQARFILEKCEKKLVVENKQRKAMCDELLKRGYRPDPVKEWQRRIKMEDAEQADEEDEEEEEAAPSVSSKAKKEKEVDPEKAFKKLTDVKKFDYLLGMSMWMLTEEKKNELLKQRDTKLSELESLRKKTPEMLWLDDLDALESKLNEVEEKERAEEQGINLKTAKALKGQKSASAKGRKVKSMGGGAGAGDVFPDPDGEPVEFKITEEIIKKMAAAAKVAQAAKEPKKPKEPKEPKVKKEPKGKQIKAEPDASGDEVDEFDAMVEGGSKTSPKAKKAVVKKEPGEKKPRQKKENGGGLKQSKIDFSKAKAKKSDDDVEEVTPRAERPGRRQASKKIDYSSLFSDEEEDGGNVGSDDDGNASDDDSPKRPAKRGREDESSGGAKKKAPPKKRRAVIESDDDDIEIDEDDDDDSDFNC
# [9] = test system: L1210; assay: Inhibitory activity against L1210 leukemia cells; assay type: functional, cell-based; conditions: Mus musculus
# Sequence of Serine/threonine-protein phosphatase 2A catalytic subunit alpha isoform (Homo sapiens) (P67775 whole entry, canonical isoform): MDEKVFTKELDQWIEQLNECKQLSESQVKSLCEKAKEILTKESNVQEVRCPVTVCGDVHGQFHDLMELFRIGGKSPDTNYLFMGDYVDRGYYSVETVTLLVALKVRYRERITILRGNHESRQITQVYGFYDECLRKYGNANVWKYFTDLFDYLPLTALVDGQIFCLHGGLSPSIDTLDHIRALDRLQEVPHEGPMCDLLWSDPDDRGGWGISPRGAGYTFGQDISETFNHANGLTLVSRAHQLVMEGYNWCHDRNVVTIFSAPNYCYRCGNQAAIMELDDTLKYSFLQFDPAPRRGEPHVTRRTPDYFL
SMILES,IC50 [1] [µM],IC50 [2] [µM],IC50 [3] [µM],IC50 [4] [µM],IC50 [5] [µM],IC50 [6] [µM],Selectivity [7],IC50 [8] [µM],IC50 [9] [µM]
COC1OC(=O)[C@H]2[C@@H]1[C@@H]1CC[C@H]2O1 (some centres undefined),538,> 1000,> 1000,323,28,143,,,
CCCOC1OC(=O)[C@H]2[C@@H]1[C@@H]1CC[C@H]2O1 (some centres undefined),375,,> 1000,535,41,195,,,
CCOC1OC(=O)[C@H]2[C@@H]1[C@@H]1CC[C@H]2O1 (some centres undefined),100,,103,107,26,80,,,
O=C1OC(=O)[C@H]2[C@@H]1[C@@H]1CC[C@H]2O1,50,,43,47,33,24,,,
"COC(=O)C1C(C(=O)O)[C@@H]2CC[C@H]1O2 (single isomer, unassigned)",100,,118,180,105,76,,,
"CCCOC(=O)C1C(C(=O)O)[C@@H]2CC[C@H]1O2 (single isomer, unassigned)",,,,315,15,75,,,
"CCOC(=O)C1C(C(=O)O)[C@@H]2CC[C@H]1O2 (single isomer, unassigned)",185,0.45,437,330,243,266,6.6,,
C[C@@]12C(=O)OC(=O)[C@]1(C)[C@H]1CC[C@@H]2O1 [CANTHARIDIN],10,,10,11,6.4,9,,,
C[C@@](O)(/C=C/[C@H]1CC=CC(=O)O1)[C@@H](C[C@@H](O)\C=C/C=C\C=C\CO)OP(=O)(O)O [FOSTRIECIN],,0.0034,,,,,,40,0.46
